Experimental data: ChEMBL document CHEMBL5058577, “EUbOPEN Chemogenomics Library 2 (Multiplex)” (2022)

Tested on: HEK-293T
Experiment: Multiplex assay against HEK293T
Assay type: toxicity, cell-based
Settings: human
Procedure, shortened: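 On a CQ1 microscope at 37°C and 5% CO2, live cells were imaged after compound addition. They had been stained at seeding with Hoechst33342, BioTracker Green Microtubule Cytoskeleton Dye, MitoTracker Red and Annexin V Alexa Fluor 680. CellPathfinder machine-learning gating assigned cells to Hoechst high-intensity objects or normal cells, normal cells to healthy, pyknosed or fragmented nuclei, and pyknosed cells to mitotic or apoptotic. Tubulin, mitochondrial-mass and membrane-permeability phenotypes are per cents of healthy-nucleus cells.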

[1] = 12 h, 1 µM, compound concentration 1 uM, replicate 1
[2] = 12 h, 1 µM, compound concentration 1 uM, replicate 2
[3] = 12 h, 10 µM, compound concentration 10 uM, replicate 1
[4] = 12 h, 10 µM, compound concentration 10 uM, replicate 2
[5] = 24 h, 1 µM, compound concentration 1 uM, replicate 1
[6] = 24 h, 1 µM, compound concentration 1 uM, replicate 2
[7] = 24 h, 10 µM, compound concentration 10 uM, replicate 1
[8] = 24 h, 10 µM, compound concentration 10 uM, replicate 2
[9] = 48 h, 1 µM, compound concentration 1 uM, replicate 1
[10] = 48 h, 1 µM, compound concentration 1 uM, replicate 2
[11] = 48 h, 10 µM, compound concentration 10 uM, replicate 1
[12] = 48 h, 10 µM, compound concentration 10 uM, replicate 2

## Cc1cc(=O)n(C)c2cc(N3C(=O)CC[C@H](NS(=O)(=O)CC(C)C)[C@H]3c3ccc(Cl)cc3)ccc12
[1]
  Population Apoptotic (%): 43%
  Population Fragmented Nuclei (%): 7%
  Population Healthy Nuclei (%): 83%
  Population Hoechst High Intensity Objects (%): 8%
  Population Membrane Permeable-Phenotype (%): 0%
  Population Mitochondria Different-Phenotype (%): 41%
  Population Mitotic Cells (%): 56%
  Population Normal (%): 91%
  Population Pyknosed Nuclei (%): 8%
  Population Tubulin-Different-Phenotype (%): 32%
  Total Cell Count: 454
[2]
  Population Apoptotic (%): 63%
  Population Fragmented Nuclei (%): 6%
  Population Healthy Nuclei (%): 78%
  Population Hoechst High Intensity Objects (%): 6%
  Population Mitochondria Different-Phenotype (%): 53%
  Population Mitotic Cells (%): 36%
  Population Normal (%): 93%
  Population Pyknosed Nuclei (%): 14%
  Population Tubulin-Different-Phenotype (%): 14%
  Total Cell Count: 265
[3]
  Population Apoptotic (%): 47%
  Population Fragmented Nuclei (%): 4%
  Population Healthy Nuclei (%): 70%
  Population Hoechst High Intensity Objects (%): 11%
  Population Membrane Permeable-Phenotype (%): 0%
  Population Mitochondria Different-Phenotype (%): 75%
  Population Mitotic Cells (%): 52%
  Population Normal (%): 88%
  Population Pyknosed Nuclei (%): 24%
  Population Tubulin-Different-Phenotype (%): 81%
  Total Cell Count: 368
[4]
  Population Apoptotic (%): 50%
  Population Fragmented Nuclei (%): 6%
  Population Healthy Nuclei (%): 66%
  Population Hoechst High Intensity Objects (%): 16%
  Population Mitochondria Different-Phenotype (%): 86%
  Population Mitotic Cells (%): 49%
  Population Normal (%): 83%
  Population Pyknosed Nuclei (%): 27%
  Population Tubulin-Different-Phenotype (%): 66%
  Total Cell Count: 331
[5]
  Population Apoptotic (%): 33%
  Population Fragmented Nuclei (%): 9%
  Population Healthy Nuclei (%): 81%
  Population Hoechst High Intensity Objects (%): 4%
  Population Membrane Permeable-Phenotype (%): 0%
  Population Mitochondria Different-Phenotype (%): 25%
  Population Mitotic Cells (%): 66%
  Population Normal (%): 95%
  Population Pyknosed Nuclei (%): 9%
  Population Tubulin-Different-Phenotype (%): 19%
  Total Cell Count: 646
[6]
  Population Apoptotic (%): 36%
  Population Fragmented Nuclei (%): 4%
  Population Healthy Nuclei (%): 82%
  Population Hoechst High Intensity Objects (%): 5%
  Population Membrane Permeable-Phenotype (%): 1%
  Population Mitochondria Different-Phenotype (%): 42%
  Population Mitotic Cells (%): 63%
  Population Normal (%): 94%
  Population Pyknosed Nuclei (%): 13%
  Population Tubulin-Different-Phenotype (%): 17%
  Total Cell Count: 327
[7]
  Population Apoptotic (%): 34%
  Population Fragmented Nuclei (%): 7%
  Population Healthy Nuclei (%): 72%
  Population Hoechst High Intensity Objects (%): 9%
  Population Membrane Permeable-Phenotype (%): 0%
  Population Mitochondria Different-Phenotype (%): 67%
  Population Mitotic Cells (%): 65%
  Population Normal (%): 90%
  Population Pyknosed Nuclei (%): 19%
  Population Tubulin-Different-Phenotype (%): 67%
  Total Cell Count: 419
[8]
  Population Apoptotic (%): 76%
  Population Fragmented Nuclei (%): 8%
  Population Healthy Nuclei (%): 67%
  Population Hoechst High Intensity Objects (%): 22%
  Population Mitochondria Different-Phenotype (%): 85%
  Population Mitotic Cells (%): 23%
  Population Normal (%): 77%
  Population Pyknosed Nuclei (%): 23%
  Population Tubulin-Different-Phenotype (%): 71%
  Total Cell Count: 328
[9]
  Population Apoptotic (%): 25%
  Population Fragmented Nuclei (%): 14%
  Population Healthy Nuclei (%): 78%
  Population Hoechst High Intensity Objects (%): 3%
  Population Membrane Permeable-Phenotype (%): 0%
  Population Mitochondria Different-Phenotype (%): 17%
  Population Mitotic Cells (%): 74%
  Population Normal (%): 96%
  Population Pyknosed Nuclei (%): 6%
  Population Tubulin-Different-Phenotype (%): 15%
  Total Cell Count: 985
[10]
  Population Apoptotic (%): 31%
  Population Fragmented Nuclei (%): 11%
  Population Healthy Nuclei (%): 79%
  Population Hoechst High Intensity Objects (%): 7%
  Population Mitochondria Different-Phenotype (%): 20%
  Population Mitotic Cells (%): 68%
  Population Normal (%): 92%
  Population Pyknosed Nuclei (%): 9%
  Population Tubulin-Different-Phenotype (%): 17%
  Total Cell Count: 454
[11]
  Population Apoptotic (%): 56%
  Population Fragmented Nuclei (%): 12%
  Population Healthy Nuclei (%): 77%
  Population Hoechst High Intensity Objects (%): 10%
  Population Membrane Permeable-Phenotype (%): 1%
  Population Mitochondria Different-Phenotype (%): 67%
  Population Mitotic Cells (%): 43%
  Population Normal (%): 89%
  Population Pyknosed Nuclei (%): 10%
  Population Tubulin-Different-Phenotype (%): 58%
  Total Cell Count: 548
[12]
  Population Apoptotic (%): 66%
  Population Healthy Nuclei (%): 67%
  Population Hoechst High Intensity Objects (%): 19%
  Population Membrane Permeable-Phenotype (%): 0%
  Population Mitochondria Different-Phenotype (%): 76%
  Population Mitotic Cells (%): 33%
  Population Normal (%): 80%
  Population Pyknosed Nuclei (%): 19%
  Population Tubulin-Different-Phenotype (%): 56%
  Total Cell Count: 371
